Assay outcomes (PubChem)
Shown are actives, neighbours in structure and some others; about 1.6% of the full set was active somewhere.
RAD54 branch – blocks human RAD54 Holliday junction branch migration. Q92698. FAM/BHQ fluorescence. inhibition, % at 10.4 µM. 360,000 compounds, 0.14% hits. AID 602329;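 active means mean normalized replicate activity at least 40 and at least half of replicates scoring 40 or more; inconclusive means only one of the two criteria met; inactive means mean below 40 and under half of replicates reaching 40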;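 further: 0% = median of neutral control wells and 100% = median of positive control wells; inhibitors cause a drop in the FAM fluorescence signal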
Target sequence (Q92698 whole entry, looked up): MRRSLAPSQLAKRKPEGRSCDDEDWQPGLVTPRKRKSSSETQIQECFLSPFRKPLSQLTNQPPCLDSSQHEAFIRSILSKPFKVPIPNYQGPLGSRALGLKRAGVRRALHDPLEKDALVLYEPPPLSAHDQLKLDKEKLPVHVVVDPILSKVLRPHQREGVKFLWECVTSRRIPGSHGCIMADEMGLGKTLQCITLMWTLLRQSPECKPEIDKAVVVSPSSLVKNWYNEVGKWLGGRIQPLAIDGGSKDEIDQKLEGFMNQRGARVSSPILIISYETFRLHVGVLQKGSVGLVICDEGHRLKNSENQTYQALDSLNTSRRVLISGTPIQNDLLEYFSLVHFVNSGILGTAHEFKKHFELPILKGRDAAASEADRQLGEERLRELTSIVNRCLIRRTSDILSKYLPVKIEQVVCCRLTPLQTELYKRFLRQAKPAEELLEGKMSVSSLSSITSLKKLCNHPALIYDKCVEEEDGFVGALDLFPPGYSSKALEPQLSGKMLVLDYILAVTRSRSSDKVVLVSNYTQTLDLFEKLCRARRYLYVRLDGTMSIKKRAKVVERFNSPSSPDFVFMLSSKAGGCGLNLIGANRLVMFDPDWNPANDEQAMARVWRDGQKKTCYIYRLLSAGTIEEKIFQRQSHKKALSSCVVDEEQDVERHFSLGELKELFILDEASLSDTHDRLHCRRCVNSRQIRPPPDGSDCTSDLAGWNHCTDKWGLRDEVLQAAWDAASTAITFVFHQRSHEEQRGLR
S100A4 MyoIIA – S100A4-myosin IIA interaction inhibition; P26447; S100A4/TAMRA-MyoIIA peptide fluorescence polarization; inhibition, % at 10.7 µM; 360,000 compounds, 0.14% hits;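 active means mean inhibition of at least 70% across replicates, with every replicate also reaching that level; inconclusive means mean inhibition reaches 70% but some replicates fall short; inactive means mean inhibition below 70%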
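Test system: S100A4 monomer protein. Medium: HEPES buffer with Ca2+, pH 7.2. Reagent: fluorescent myosin IIA peptide, 5 nM. Compound dosing: single-point compound testing. Timing: 5 min between mix addition and reading. Benchmarks: DMSO neutral and TFP positive wells.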
SR-BI DiI-HDL act – enhances SR-BI lipid uptake from DiI-HDL; 320,000 compounds, 0.096% hits; CHO ldlA[mSR-BI] cells, DiI-HDL uptake fluorescence, 3 h; 100 = double the neutral-control signal; activation, % at 12.5 µM;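 active means mean replicate activation of at least 60% and every replicate at or above 60%; inconclusive means mean or all-replicate condition met, but not both; inactive means mean below 60% and not all replicates reaching 60%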;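 further: 0% = median plate neutral-control signal and 100% = twice that signal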
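System: LDL receptor-deficient CHO ldlA cells overexpressing murine SR-BI | Timing: 3 h uptake period with compound, 37 °C | Medium: HEPES-buffered (25 mM, pH 7.4) F12 plus 0.5% BSA | Dosing: Single-point compound dose | Signal: Bottom-read fluorescence, 550/595 nm | Read-out: Retained DiI signal reflecting DiI-HDL uptake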
SR-BI DiI inh – mouse SR-BI HDL lipid transfer inhibition; Q61009; ldlA[mSR-BI] CHO cells, DiI-HDL uptake fluorescence, 3 h; inhibition, % at 12.5 µM; 320,000 compounds, 0.96% hits;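 active means mean replicate inhibition of at least 70% and a set share of replicates each scoring 70 or more; inconclusive means meets just one of the two criteria; inactive means fails both criteria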;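 further: 0% = median of neutral control wells and 100% = median of positive control wells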
dFosB activator – activators of mouse delta FosB homodimer. P13346. 340,000 compounds, 0.99% hits. purified delta FosB, TAMRA-CDK5 oligo fluorescence polarization; percent of positive-control signal above neutral wells. activation, % at 25 µM;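 active means mean activation above about 17%, with every replicate also reaching it, limit read from the data, passing the limit was not always enough; inconclusive means only one of the two conditions met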
PvdQ inh – P. aeruginosa PvdQ acylase inhibition. 340,000 compounds, 0.063% hits. purified PvdQ acylase, fluorescence plate reader. AID 488965. inhibition, % at 10 µM; in the data active means inhibition above about 30%, passing the limit was not always enough; inconclusive means no clear call, values can overlap the other calls;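 further: 0% = vehicle neutral wells and 100% = reference inhibitor wells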
The depositor's hits bear a star; ? = inconclusive; · = no result given.

SMILES	RAD54 branch	S100A4 MyoIIA	SR-BI DiI-HDL act	SR-BI DiI inh	dFosB activator	PvdQ inh
C[C@H](CO)N1C[C@H](C)[C@@H](CN(C)C(=O)Nc2ccc(C(F)(F)F)cc2)OCCCC[C@H](C)Oc2ccc(NS(C)(=O)=O)cc2C1=O	1.5	-4.9	·	·	·	·
O=C(Nc1ccc(Cl)cc1)N[C@H]1CC[C@H](CCNC(=O)c2ccccc2F)O[C@@H]1CO	-3.4	80.8*	·	·	·	·
CCN(CC)c1ccc(/C=N/NC(=O)c2cccc(S(=O)(=O)N3CCOCC3)c2)c(O)c1	-6.0	-1.2	-113.7	113.7*	1.4	-1.0
O=C(N[C@@H]1CC[C@H](CCNS(=O)(=O)c2cccc(Cl)c2)O[C@H]1CO)c1ccccc1	·	-1.2	·	·	·	·
COc1ccc(NC(=O)COc2ccc(/C=N/NC(=O)c3cccnc3)cc2OC)cc1	·	1.1	-19.7	19.7	-10.7	-1.7
CCN(CC)c1ccc(/C=C(/C#N)c2nc3ccccc3[nH]2)c(OC(C)C)c1	-27.2	·	-94.1	94.1*	-14.6	7.2
Cc1cccc2c(=O)cc(C)n(Cc3ccccc3)c12	·	-3.3	-22.5	22.5	-10.1	35.2*
O=C(N=Nc1c(O)[nH]c2ccccc12)c1cc(-c2cccs2)[nH]n1	3.3	0.9	?	-159.2	70.7*	-10.7
CCOc1ccc(N2CC(C(=O)NNC(=O)c3ccc(Br)cc3)CC2=O)cc1 (centres undefined)	-5.9	73.2*	-35.5	35.5	-1.6	-11.5
C=CCOC(=O)C(C#N)c1nc2ccccc2nc1N1CCN(Cc2ccccc2)CC1 (centres undefined)	2.1	·	-84.4	84.4*	-3.0	-4.3
O=c1c2ccccc2nc(COc2ccccc2)n1/N=C/c1cc([N+](=O)[O-])ccc1O	2.8	-3.7	-130.2	130.2*	0.6	4.1
CC(C)n1ncc2c(C(=O)O)cc(C3CC3)nc21	·	-18.3	15.3	-15.3	3.6	-8.4
COc1ccc(-c2cc(C(=O)N3CCCCCC3)c3ccccc3n2)cc1OC	-5.2	-1.2	·	·	·	·
CCn1c(C)c(C2=CCN(S(=O)(=O)c3ccc(C)cc3)CC2)c2ccccc21	-6.0	·	·	·	13.6	3.0
c1cnc2ccc(-c3ccc4ncccc4c3)cc2c1	8.7	0.7	-21.8	21.8	-16.3	47.4*
C[C@@H]1CN([C@H](C)CO)S(=O)(=O)c2ccc(-c3cccc(F)c3)cc2O[C@@H]1CN(C)C	13.8	-7.3	·	·	·	·
O=C(OC[C@@H]1[C@H]2c3ccccc3OC1(CO)N=C1SCc3ccccc3CN12)c1ccccc1	5.1	13.1	·	·	·	·
Cn1c(C(=O)N2CCN(c3ccc([N+](=O)[O-])cc3)CC2)cc2c(=O)[nH]c3ccccc3c21	0.8	1.2	-40.7	40.7	22.9*	10.0
CCc1nc(Nc2cccc(OC)c2)c2oc3ccccc3c2n1	10.2	-3.2	-35.8	35.8	-11.7	-9.6
C[C@H](CO)N1C[C@H](C)[C@@H](CN(C)CC2CCCCC2)Oc2c(NC(=O)Nc3ccc(C(F)(F)F)cc3)cccc2C1=O	-2.8	3.1	·	·	·	·
C[C@@H]1CN([C@H](C)CO)C(=O)c2cccc(N(C)C)c2O[C@H]1CN(C)Cc1ccc(-c2ccccc2)cc1	4.1	8.8	·	·	·	·
CCn1c(C(=O)OC)cc2c1ccn2-c1ccc(F)cc1	3.3	·	-78.1	78.1*	0.4	8.2
O=C(Nc1ccc(N2CCOCC2)c(S(=O)(=O)Nc2ccccc2Cl)c1)c1ccccc1	-9.7	-0.4	-7.1	7.1	-15.6	-6.5
Cc1ccc(NS(=O)(=O)c2ccc3c(c2)n(C)c(=O)n3C)cc1	-6.0	-3.7	135.3*	-135.3	-9.4	-4.7
COCCN1CC(=O)N2C(c3cccc(C)c3)c3[nH]c4ccccc4c3C[C@H]2C1=O (some centres undefined)	·	7.1	-68.2	68.2	-10.6	19.4
SMILES	RAD54 branch	S100A4 MyoIIA	SR-BI DiI-HDL act	SR-BI DiI inh	dFosB activator	PvdQ inh
COc1ccc(CN(C)C[C@@H]2OCCCC[C@H](C)Oc3ccc(NS(=O)(=O)c4cn(C)cn4)cc3C(=O)N([C@@H](C)CO)C[C@H]2C)cc1	-3.3	109.8*	·	·	·	·
N#C/C=C/C(=C\Nc1ccc(Cl)cc1)S(=O)(=O)c1ccccc1	-12.0	1.5	-85.1	85.1*	1.0	-17.5
O=C(NCc1ccncc1)[C@H]1N[C@H]2c3ccc(/C=C/c4ccccc4)c(=O)n3C[C@H]2[C@@H]1CO	4.9	-2.6	·	·	·	·
CC(C)(C)OC(=O)NCCCCCNC(=O)c1[nH]cnc1C(=O)N[C@@H](Cc1ccccc1)C(=O)OC(C)(C)C	0.1	·	14.4	-14.4	-7.0	-6.0
CN1\C(=C/C=C/C=C/C=[N+](C)C)C(C)(C)c2ccccc21	·	2.9	182.1*	-182.1	?	-3.8
CN(C)CCCNC(=O)C[C@@H]1CC[C@H]2[C@@H](COC[C@@H](O)CN2Cc2ccc(Cl)c(Cl)c2)O1	5.5	137.5*	·	·	·	·
COC(=O)Cn1c(=NC(=O)c2sc3ccccc3c2Cl)sc2cc(S(N)(=O)=O)ccc21	·	7.8	-4.1	4.1	-2.1	0.6
COc1ccc(NC(=O)Nc2ccc3c(c2)C(=O)N([C@@H](C)CO)C[C@H](C)[C@H](CN(C)Cc2ccc(Cl)c(Cl)c2)OCCCC[C@@H](C)O3)cc1	-0.8	-8.5	·	·	·	·
CC1(C)SC(=Nc2ccccc2)N(S(=O)(=O)c2ccccc2)C1=O	-1.6	-25.2	17.3	-17.3	5.0	-6.6
COc1cc(OC)c(-c2c3cc(O)c(=O)cc-3oc3cc(O)c(O)cc23)cc1OC	·	-18.2	-16.1	16.1	21.9*	2.3
Cc1cc(C(=O)N/N=C/c2cc([N+](=O)[O-])ccc2O)c2ccccc2n1	·	·	-118.1	118.1*	1.1	-2.8
Cc1ccc(/C=C2\SC(=S)N(CCC(=O)NNC(=O)c3cccnc3)C2=O)cc1	-7.8	·	-10.2	10.2	-6.9	-8.5
O=C(C[C@@H]1CC[C@H](NC(=O)C2CCC2)[C@@H](CO)O1)NCCCN1CCOCC1	-9.8	19.4	·	·	·	·
COc1ccc(-c2ccc3c(=O)cc(-c4ccsc4)oc3c2)cn1	-7.7	39.0	-13.8	13.6	-140.8	-1.9
C[C@@H]1CN([C@H](C)CO)C(=O)c2cccc(NC(=O)CCCCCC(=O)Nc3ccccc3N)c2O[C@H]1CN(C)S(=O)(=O)c1cccs1	·	74.0*	·	·	·	·
O=C(Cc1cccc(NC(=O)C2CCCN(C(=O)C3CC3)C2)c1)Nc1ccc(C(=O)N2CCCCC2)cc1 (centres undefined)	4.3	1.3	-75.3	75.3*	-5.4	-7.6
CCOC(=O)N1CCC(Nc2cc(C)nc3c(-c4ccccc4OC)c(C)nn23)CC1	-2.6	-1.0	-9.2	9.2	-21.0	-4.1
Cc1oc(-c2ccccc2Cl)nc1CSCC(=O)O	10.8	186.3*	5.1	-5.1	1.3	-6.2
CN(C)CCNc1ccc2ncn3c4ccc(O)cc4c(=O)c1c23	·	3.0	1.5	-1.5	63.9*	-10.7
NC(=S)N/N=C1/CCSc2ccc3ccccc3c21	·	8.3	-78.7	78.7*	1.3	-10.3
